Results from different studies.
Compare with care: the assays were run in different laboratories.
ADRB3: Beta-3 adrenergic receptor (ADRB3, Homo sapiens, UniProt P13945)

Cn1cc(-c2cc(F)cc(N3CCn4c(cc5c4CCCC5)C3=O)c2CO)cc(Nc2ccc(N3CCN(C4COC4)CC3)cn2)c1=O  inhibition (Tyrosine-protein kinase Tec (TEC, Homo sapiens, UniProt P42680); enzyme activity, inhibitor; 0.1 µM): -3%
C#Cc1n[nH]c2c(-c3cn([C@@H](C)c4ccccn4)c(=O)[nH]c3=O)cc(F)cc12  inhibition (Serine/threonine-protein kinase Sgk1 (SGK1, Homo sapiens, UniProt O00141); enzyme activity, inhibitor; 0.1 µM): -0.7%
COC(=O)NCCc1c(C(O)c2ccccc2)[nH]c2ccc(OC)cc12 (centres unmarked)  inhibition (Calmodulin-1 (CALM1, Homo sapiens, UniProt P0DP23); enzyme activity, inhibitor; 50 µM): 40 to 50%
CN(CCN1CCC(OC(=O)Nc2ccccc2-c2ccccc2)CC1)C(=O)c1ccc(CN2CCC(C(N)=O)CC2)cc1  inhibition (Progesterone receptor (PGR, Homo sapiens, UniProt P06401); ligand displacement, radioligand; 1 µM): 0%
CC(C)C[C@H](NC(=O)[C@H](Cc1ccccc1)NC(=O)c1cnccn1)B(O)O  inhibition (Lysosomal Pro-X carboxypeptidase (PRCP, Homo sapiens, UniProt P42785); enzyme activity, inhibitor; 33 µM): 77.9%
COc1ccc(S(=O)(=O)N2CCCCC2)cc1C  inhibition (Thyrotropin-releasing hormone receptor (TRHR, Homo sapiens, UniProt P34981); ligand displacement, radioligand; 10 µM): < 30%
N=C(N)c1ccc2cc(OC(=O)c3ccc(N=C(N)N)cc3)ccc2c1  inhibition (Collagenase 3 (MMP13, Homo sapiens, UniProt P45452); enzyme activity, inhibitor; 10 µM): 75%
c1ccc(C(NCCNC(c2ccccc2)c2ccccc2)c2ccccc2)cc1  inhibition (ADRB3; cell-free assay; 10 µM): 59%
O=C(NC[C@H](O)CO)[C@@H]1C[C@H](c2ccccc2)CCN1 (mixture of isomers)  inhibition (ADRB3; ligand displacement, radioligand; 10 µM): -11.2%
C[C@H](C(=O)N[C@H]1COc2ccccc2[C@@H]1S(C)(=O)=O)c1ccc(F)cc1  inhibition (Adenosine receptor A2b (ADORA2B, Homo sapiens, UniProt P29275); cell-free assay; 10 µM): 9%
COc1cc(Nc2ncc(F)c(Nc3ccc4c(n3)NC(=O)C(C)(C)O4)n2)cc(OC)c1OC  inhibition (Calcium/calmodulin-dependent protein kinase type II subunit gamma (CAMK2G, Homo sapiens, UniProt Q13555); binding, competition with immobilised ligand; 10 µM): 47%
O=C(Nc1cccnn1)N1CCN([C@@H]2CCOc3cc(C(F)(F)F)ccc32)CC1  inhibition (ADRB3; cell-free assay; 20 µM): -4%
C#Cc1n[nH]c2c(-c3cn([C@@H](C)c4ccccc4)c(=O)[nH]c3=O)cc(F)cc12  inhibition (Dual specificity protein kinase CLK2 (CLK2, Homo sapiens, UniProt P49760); enzyme activity, inhibitor; 0.1 µM): 3.8%
COc1ccc(N=Nc2ccc3[nH]cc(CCN(C)C)c3c2)cc1  inhibition (5-hydroxytryptamine receptor 4 (HTR4, Homo sapiens, UniProt Q13639); ligand displacement, radioligand; 10 µM): < 50%
